In general, inhibition refers to the relative decrease from the control value, in per cent. A word on the IC50: it is the point on the concentration scale where inhibition reaches its midpoint. A lower IC50 goes with greater potency in that assay. The term inhibition in vivo denotes how much of the control response was suppressed.

Activity calls are given as the source filed them.

This note sets out measurements from ChEMBL document CHEMBL1955718, “Discovery of new orally effective analgesic and anti-inflammatory hybrid furoxanyl N-acylhydrazone derivatives” (Bioorg Med Chem, 2012).

A short description of data set [1]: Cytotoxicity against human HT-29 cells expressing NF-kappaB-hrGFP assessed as highest non-cytotoxic dose for 100% cell survival after 24 hrs by MTT assay. In kind it is cell-based. To be noted: read-out: Activity. In short, it runs like this: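 HT-29 cells stably carrying pNF-κB-hrGFP, seeded at 0.5 × 10^6/mL in DMEM with 10% FBS, grown 24 h at 37 °C, 5% CO2. Compounds added in DMSO (<0.5% v/v final) at 12.5–400 µM for 24 h. Viability by MTT reduction (2 h), formazan dissolved in DMSO/glycine buffer, read at 560 nm.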

In data set [2] the test system is HT-29. Kind of data set: Pro-inflammatory activity in NFkappaB-GFP transfected human HT-29 cells at 25 to 400 uM after 24 hrs by propidium iodide staining-based flow cytometric analysis. It is filed as ADME, cell-based. The following applies: ht-29, 24 h. In short, it runs like this:
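Reporter HT-29-NF-κB-hrGFP cells given compound alone, without TNF-α, for 18–24 h at 37 °C after the same 2 h pre-incubation. GFP-positive live (propidium iodide-excluding) cells counted by flow cytometry; IL-8 in supernatant measured by bead-based flow cytometry.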
Background: Flow cytometry measures light scatter and fluorescence of single cells or particles in a stream.

For data set [3], the system named is HT-29. Kind of data set: Inhibition of TNFalpha-induced NF-kappaB activation expressed in human HT-29 cells coexpressing hrGFP at 200 uM after 24 hrs by propidium iodide staining-based flow cytometric analysis relative to control. It is filed as cell-based. In short, it runs like this:
(§1)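 HT-29 cells stably expressing NF-κB-driven hrGFP given compound (DMSO <0.5%) for 2 h at the maximum non-cytotoxic concentration, then TNF-α at 3 ng/mL final for 18–24 h. Cells trypsinised and stained with propidium iodide; 5000 events gated on FSC/SSC. The %GFP-positive among PI-excluding live cells is normalised to TNF-α/DMSO control, ± SD.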

A short description of data set [4]: Cytotoxicity against mouse […] cells after 48 hrs by MTT assay. In kind it is cell-based. In a few lines:
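J774 macrophages in DMEM (4 mM L-glutamine, 10% heat-inactivated FBS) were seeded at 1 × 10^5 cells/well and grown for 48 h at 37 °C, 5% CO2. They were then exposed to compounds at 25–400 µM for 48 h. MTT (0.1 mg/mL final) was added for 3 h, formazan was dissolved in DMSO/glycine buffer pH 10.5, and absorbance was read at 560 nm to give an IC50.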

Data set [5] deals with Mus musculus. In words: Analgesic activity in albino mouse assessed as inhibition of acetic acid-induced abdominal constriction at 100 umol/kg, po administered 1 hr before acetic acid challenge measured after 60 mins relative to control. It is filed as functional. The following applies: Abdomen. In short, it runs like this: (§2)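 Albino mice of both sexes (18–23 g) were dosed orally as a suspension in 5% arabic gum in saline, with vehicle controls. After 1 h they received 0.6% acetic acid ip (0.1 mL/10 g). Constrictions were counted for 20 min starting 10 min after injection. Data are % inhibition vs vehicle, mean ± SEM, Student t-test.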

For another data set, the system named is Glycine max. Kind of data set: Inhibition of soybean lipoxygenase using arachidonic acid as substrate at 50 uM. In short, it runs like this:
(§3)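 Soybean 15-lipoxygenase kit assay, arachidonic acid substrate, H2O2 as lipoxygenating agent in 0.1 M Tris-HCl pH 7.4. Single-point screen at 50 µM. IC50 found by varying concentration over 10–100 µM. Quercetin at 4 µM as positive control; duplicate means; Student t-test.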

The subject of data set [6] is Rattus norvegicus. Kind of data set: Antiinflammatory activity in albino rat assessed as inhibition of carrageenan-induced paw edema at 100 umol/kg, po administered 1 hr before carrageenan challenge measured after 3 hrs by plethysmometric analysis relative to control. In kind it is functional. In short, it runs like this: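 Albino rats of both sexes (150–200 g) were dosed orally as a suspension in 1% Tween 80 in saline, with vehicle controls. After 1 h, 0.1 mL 1% carrageenan or saline was injected subplantar. Paw volume was read by glass plethysmometer at 3 h. Edema = carrageenan-paw minus saline-paw volume; % inhibition vs vehicle; Student t-test.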
(In general: Carrageenan injected into the paw causes an acute inflammation.)

Data set [7] relates to HT-29. Kind of data set: Inhibition of TNFalpha-induced NF-kappaB activation expressed in human HT-29 cells coexpressing hrGFP at 400 uM after 24 hrs by propidium iodide staining-based flow cytometric analysis relative to control. In kind it is cell-based. In a few lines:
as §1

Data set [8] is described as follows: Induction of NO release in 0.1 M Tris-HCl and 0.1 mM DTPA at pH 8.3 measured for 20 mins in presence of cysteine. In kind it is physicochemical. The following applies: buffer, pH 8.3, 20 min. In a few lines:
(§4)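 Electrochemical NO detection with an ISO-NOP sensor. Compounds in DMSO added to 0.1 M Tris-HCl, 0.1 mM DTPA at pH 7.4 or 8.3. Cysteine (300 or 100 µM) added and NO recorded for 20 min at 25 or 37 °C; compound:Cys ratio 1:1 at 25 °C, with 3:1 and 37 °C runs also made.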

Data set [9] concerns Mus musculus. In words: Analgesic activity in albino mouse assessed as inhibition of acetic acid-induced abdominal constriction at 100 umol/kg, po administered 1 hr before acetic acid challenge measured after 30 mins relative to control. In kind it is functional. The following applies: Abdomen. In a few lines:
as §2

A short description of data set [10]: Induction of NO release in 0.1 M Tris-HCl and 0.1 mM DTPA at pH 7.4 measured for 20 mins in presence of cysteine. In kind it is physicochemical. To be noted: buffer, pH 7.4, 20 min. In short, it runs like this:
as §4

The test system of data set [11] is HT-29. In words: Inhibition of NF-kappaB activation expressed in human HT-29 cells assessed as inhibition of TNFalpha-stimulated IL8 release at 400 uM after 24 hrs by flow cytometric analysis relative to control. In kind it is cell-based. In a few lines: (§5)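 Reporter HT-29-NF-κB-hrGFP cells pretreated 2 h with compound (DMSO <0.5%) at the highest concentration with 100% survival, then stimulated with TNF-α (3 ng/mL final) for 18–24 h at 37 °C. IL-8 in clarified supernatant measured by flow cytometric bead assay (500 events). Expressed as % of TNF-α/DMSO control ± SD; thalidomide as reference.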

Data set [12] relates to HT-29. In words: Inhibition of NF-kappaB activation expressed in human HT-29 cells assessed as inhibition of TNFalpha-stimulated IL8 release at 100 uM after 24 hrs by flow cytometric analysis relative to control. In kind it is cell-based. In short, it runs like this:
as §5

Data set [13] in a line: Solubility of the compound in soybean lipoxygenase assay buffer at pH 7.4 at >50 uM. In kind it is physicochemical.
The subject of data set [14] is HT-29. Kind of data set: Inhibition of TNFalpha-induced NF-kappaB activation expressed in human HT-29 cells coexpressing hrGFP at 100 uM after 24 hrs by propidium iodide staining-based flow cytometric analysis relative to control. In kind it is cell-based. In short, it runs like this:
as §1

Data set [15] deals with HT-29. Kind of data set: Inhibition of TNF-alpha-induced NFkappaB activation expressed in human HT-29 cells coexpressing hrGFP at 50 uM after 24 hrs by propidium iodide staining-based flow cytometric analysis relative to control. It is filed as cell-based. In short, it runs like this: as §1
For data set [16], the system named is HT-29. In words: Inhibition of NF-kappaB activation expressed in human HT-29 cells assessed as inhibition of TNFalpha-stimulated IL8 release at 50 uM after 24 hrs by flow cytometric analysis relative to control. In kind it is cell-based. In short, it runs like this:
as §5

Data set [17] in a line: Inhibition of soybean lipoxygenase using arachidonic acid as substrate. Set-up: species or system Glycine max. In a few lines:
as §3

Data set [18] deals with Rattus norvegicus. In words: Antihyperalgesic activity against carrageenan-induced thermal hyperalgesia in Wistar rat assessed as latency of withdrawal response at 100 umol/kg, po administered 1 hr before carrageenan challenge measured after 30 to 240 mins by hot plate test. In kind it is functional, organism-based. In a few lines: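 Wistar rats of both sexes (150–200 g) dosed orally at 100 µmol/kg as suspension in 5% arabic gum in saline, vehicle controls. After 1 h, 1% carrageenan (1 mg/paw) or saline injected subplantar. Left hind paw withdrawal latency on hot plate at 51 ± 0.1 °C read at 0–240 min, 20 s cut-off. Δ latency = time-0 latency minus later latency; mean ± SEM, n = 8–10; Student t-test.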
In general terms: In hot-plate and tail-flick tests a longer latency is read as antinociception.

`Cc1[nH]cnc1C(=O)N/N=C/c1c(-c2ccccc2)no[n+]1[O-]`: the MNTC at 24 h in data set [1] is 200 µM. In the data set on HT-29 [2], the Activity result was “Non-toxic”. Also, in the data set on HT-29 [3], the inhibition came out at 103%. In [4], this compound gave an IC50 of over 400 µM.

With `Cc1nc2ccccn2c1C(=O)N/N=C/c1c(-c2ccccc2)no[n+]1[O-]`, the figures for the inhibition in vivo at 100 µmol/kg with Mus musculus [5], with Rattus norvegicus [6] and with Mus musculus [9] were 14%, 18% and 2%, respectively. The inhibition worked out at 0% with Glycine max and 38% in the data set with HT-29 [11]. In addition, in data set [1], the MNTC at 24 h was found to be 400 µM. Further, the Activity result is listed as “Non-toxic” with HT-29 [2], 0 nM/min in data set [8] and 0 nM/min in [10]. This compound also had an NF-kappaB activity (GFP-positive cells), % of TNF-alpha control in the data set with HT-29 [7] of 32%. In [4], this compound had an IC50 of 56 µM.

On to `Cc1[nH]cnc1C(=O)N/N=C/c1no[n+]([O-])c1C`, for which the inhibition in the data set on HT-29 [12] was 103%; with Glycine max, 27%. The MNTC at 24 h in data set [1] was determined as 100 µM. In addition, in data set [13], the solubility result was “Insoluble”. Besides, in the data set on HT-29 [2], the Activity result is listed as “Non-toxic”. Further, the IC50 in [4] is over 400 µM. Also, the NF-kappaB activity (% of TNF-alpha control) in the data set on HT-29 [14] was 126%.

Regarding `NNC(=O)c1ccc2c(c1)OCO2`, the MNTC at 24 h in data set [1] stood at 50 µM. Besides, in the data set with HT-29 [2], the Activity result is “Non-toxic”. In [4], the IC50 is over 400 µM. In addition, the NF-kappaB activation (% of TNF-alpha control) in the data set with HT-29 [15] stood at 118%.

On to `Cc1c(/C=N/NC(=O)c2cccnc2)no[n+]1[O-]` (mixture of isomers), for which the inhibition with HT-29 [12] came to 105%; in the data set on Glycine max, 22%. Also, the MNTC at 24 h in data set [1] was found to be 100 µM. Moreover, the solubility result in data set [13] is “Insoluble”. Moreover, in the data set on HT-29 [2], the Activity entry is on record as “Non-toxic”. The same compound returned an IC50 in [4] of over 400 µM. The NF-kappaB activity (% of TNF-alpha control) with HT-29 [14] turned out to be 112%.

Take `O=C(O)c1ccc(/C=N/NC(=O)c2c(-c3ccccc3)no[n+]2[O-])cc1`: the results for the inhibition with Glycine max and with HT-29 [16] were 53% and 114%, respectively. Besides, the MNTC at 24 h in [1] came out at 50 µM. In addition, the Activity result in the data set with HT-29 [2] is reported as “Non-toxic”; in [8] it was 0 nM/min. Besides, the IC50 in data set [17] is 50 µM; in data set [4] it was over 300 µM. In addition, in the data set on HT-29 [15], the NF-kappaB activation (% of TNF-alpha control) came out at 115%.

In the case of `Cc1nc2ccccn2c1C(=O)NN`, in data set [1], the MNTC at 24 h amounted to 50 µM. In the data set on HT-29 [2], the Activity entry is “Non-toxic”. The same compound had an IC50 in [4] of over 400 µM. Further, the NF-kappaB activation (% of TNF-alpha control) in the data set with HT-29 [15] is 111%.

`O=C(N/N=C/c1ccc2no[n+]([O-])c2c1)c1cccnc1`: the result in the data set on Rattus norvegicus [18] was inactive. Besides, the inhibition was determined as 0% in the data set on Glycine max and 29% with HT-29 [16]. Besides, in [1], the MNTC at 24 h was found to be 50 µM. For the same compound, the figures for the Activity entry (in the data set with HT-29 [2]; in data set [8]; in data set [10]) were “Non-toxic”, 0.64 nM/min and 0 nM/min, respectively. The values for the inhibition in vivo at 100 µmol/kg in the data set on Rattus norvegicus [6] and with Mus musculus [9] were 0% and 35%, respectively. In data set [4], 31 µM corresponded to half-maximal inhibition (IC50). This compound returned an NF-kappaB activation (% of TNF-alpha control) in the data set with HT-29 [15] of 66%.

Take `Cc1c(C(=O)N/N=C/c2ccccc2O)no[n+]1[O-]`: the inhibition with Glycine max was determined as 37%. In addition, the MNTC at 24 h in data set [1] worked out at 100 µM. Besides, the solubility entry in [13] is reported as “Insoluble”. Besides, in the data set on HT-29 [2], the Activity entry is reported as “Non-toxic”. Moreover, inhibition in data set [4] was half-maximal at 246 µM (IC50). Besides, the NF-kappaB activity (% of TNF-alpha control) with HT-29 [14] turned out to be 55%.
